High-throughput results from PubChem BioAssay.
Compounds with a hit are over-represented: about 1.7% of the library has one in this group of screens.
CaV13 FRET inh: Disruptors of the CACNA1D IQ motif to Ca2+-dependent inactivation inhibitor domain association, primary screening, Förster resonance energy transfer in intact living …. inhibition, % at 12.3 µM. 340,000 compounds, 0.098% hits. HEK cells, CFP/YFP FRET ICDI-IQ, plate reader, 10 min; percent FRET-ratio fall versus neutral wells;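 active = mean replicate inhibition of at least 30% and at least 1% of replicates passing that level; inconclusive = only one of the two criteria is met; inactive = neither criterion is met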
Vif imaging: HIV Vif self-association inhibitors, primary screen, imaging, HEK293T, single point | HEK293T cells, Vif self-association by quenched fluorescence, 24 h | inhibition, % at 7.49 µM | 340,000 compounds, 0.35% hits | AID 602346, 2012; in the data active = inhibition above about 50%, passing the limit was not always enough; inconclusive = no clear call, values can overlap the other calls; inactive = below about 31%
SR-BI DiI inh: inhibitors of SR-BI mediated HDL lipid uptake, primary screen, ldlA[mSR-BI] cells, fluorescence, single point | 320,000 compounds, 0.96% hits | inhibition, % at 12.5 µM | ldlA[mSR-BI] CHO cells, DiI-HDL uptake fluorescence, 3 h | AID 488896, 2010 | Scavenger receptor class B member 1 (Mus musculus), Q61009;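 active = mean replicate inhibition of at least 70% and a set share of replicates each scoring 70 or more; inconclusive = meets just one of the two criteria; inactive = fails both criteria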
Target sequence (Q61009 whole entry, looked up): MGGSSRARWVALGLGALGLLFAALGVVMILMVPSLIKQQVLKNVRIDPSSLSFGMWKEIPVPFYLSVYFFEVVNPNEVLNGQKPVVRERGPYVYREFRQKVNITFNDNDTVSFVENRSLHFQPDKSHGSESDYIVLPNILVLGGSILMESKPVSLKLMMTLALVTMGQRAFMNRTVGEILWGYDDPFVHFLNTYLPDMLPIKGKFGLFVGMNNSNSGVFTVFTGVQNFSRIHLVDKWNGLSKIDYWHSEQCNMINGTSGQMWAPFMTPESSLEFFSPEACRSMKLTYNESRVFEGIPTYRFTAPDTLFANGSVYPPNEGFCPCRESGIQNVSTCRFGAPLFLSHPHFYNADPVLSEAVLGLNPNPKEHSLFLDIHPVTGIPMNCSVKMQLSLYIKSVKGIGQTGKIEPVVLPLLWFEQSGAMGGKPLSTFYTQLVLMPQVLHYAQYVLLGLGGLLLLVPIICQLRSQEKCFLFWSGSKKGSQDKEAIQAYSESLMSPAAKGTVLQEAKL
NTR1 ag: agonists of human NTR1, primary screen, imaging, U2OS cells, beta-arrestin-GFP, high content; Neurotensin receptor type 1 (Homo sapiens), P30989; NTR1-U2OS beta-arrestin-GFP spot imaging, agonist mode; activation, % at 20 µM; 330,000 compounds, 0.17% hits;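 active = activation at or above 40% of the spot to cytoplasm intensity ratio, with at least 20 cells analyzed; inconclusive = wells under 20 cells, flagged as cytotoxic or low count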
SR-BI uptake up: activators of SR-BI mediated DiI-HDL uptake, primary screen, ldlA[mSR-BI] CHO cells, DiI fluorescence | 3 h; 100 = double the neutral-control signal | activation, % at 12.5 µM | 320,000 compounds, 0.096% hits;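 active = mean replicate activation of at least 60% and every replicate at or above 60%; inconclusive = mean or all-replicate condition met, but not both; inactive = mean below 60% and not all replicates reaching 60%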
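Test system: SR-BI-overexpressing, LDLR-lacking CHO cells. Measured by: DiI fluorescence, bottom read. Medium: Ham's F12 with 0.5% BSA, HEPES 25 mM, pH 7.4. Timing: 3 h uptake period with compound, 37 °C.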
V-ATPase pHluor: regulators of yeast V-ATPase proton pumping, primary screen, pHLuorin cytosolic pH fluorescence; response, % at 10 µM; 350,000 compounds, 0.37% hits; S. cerevisiae; in the data active = response mostly above about 7.3%, no sharp cut-off; inactive = mostly below about 5.4%; note: actives read high
Numbers stand for hits; ! = not confirmed by another sample.

How did CC1(C2CC2)NC(=O)N(CC(=O)N2CCN(c3ccc(F)cc3)CC2)C1=O (stereo not given) do in these assays?
CaV13 FRET inh: inactive; Vif imaging: inactive; SR-BI DiI inh: inactive; NTR1 ag: inactive; SR-BI uptake up: inactive; V-ATPase pHluor: inactive

Results for CCOc1ccc(OCC)c(S(=O)(=O)NCc2ccccc2)c1 ?
CaV13 FRET inh: inactive; Vif imaging: 55.4; SR-BI DiI inh: inactive; NTR1 ag: inactive; SR-BI uptake up: inactive; V-ATPase pHluor: inactive

Results for N#CC1(NC(=O)CN2C(=O)NC3(CCCCCC3)C2=O)CCCCC1 ?
CaV13 FRET inh: inactive; Vif imaging: inactive; SR-BI DiI inh: inactive; NTR1 ag: inactive; SR-BI uptake up: inactive; V-ATPase pHluor: inactive

Results for CCN=c1scc(-c2ccc3c(c2)NC(=O)CO3)n1N=C1CCCC1 ?
CaV13 FRET inh: inactive; Vif imaging: 54!; SR-BI DiI inh: inactive; NTR1 ag: inactive; SR-BI uptake up: inactive; V-ATPase pHluor: inactive

Results for Cc1cccc(C)c1NC(=O)C(c1ccc(C(F)(F)F)cc1)n1c(=O)c(-c2cc3ccccc3[nH]2)nc2ccccc21 (stereo not given) ?
CaV13 FRET inh: inactive

What do the screens show for `CC(Nc1ccc(Cl)cc1)c1cc(Cl)ccc1O` (stereo not given)?
CaV13 FRET inh: inactive; Vif imaging: inactive; SR-BI DiI inh: inactive; NTR1 ag: inactive; SR-BI uptake up: 373; V-ATPase pHluor: inactive

How did CN(C)CCNC(=O)c1ccc(COCC(F)(F)F)cc1 do in these assays?
CaV13 FRET inh: inactive; Vif imaging: inactive; SR-BI DiI inh: inactive; NTR1 ag: inactive; SR-BI uptake up: inactive; V-ATPase pHluor: inactive

What do the screens show for `C/C(CC(=O)NCc1ccc(F)cc1)=N\NC(N)=S`?
CaV13 FRET inh: inactive; Vif imaging: inactive; SR-BI DiI inh: 87; NTR1 ag: inactive; SR-BI uptake up: inactive; V-ATPase pHluor: inactive

What do the screens show for `Cc1ccc(-c2cc(C(=O)Nc3cc(C)on3)c3ccccc3n2)cc1`?
CaV13 FRET inh: inactive; Vif imaging: inactive; SR-BI DiI inh: 74; NTR1 ag: inactive; SR-BI uptake up: inactive; V-ATPase pHluor: inactive

What do the screens show for `O=C(Nc1cccc(NC(=O)c2ccc(F)cc2)c1)c1ccc(F)cc1`?
CaV13 FRET inh: inactive; Vif imaging: inactive; SR-BI DiI inh: 76; NTR1 ag: inactive; SR-BI uptake up: inactive; V-ATPase pHluor: inactive

How did COc1cccc(C(=O)Oc2c(Br)cc(Br)cc2/C=N/NC(=O)c2cc(C)[nH]n2)c1 do in these assays?
CaV13 FRET inh: inactive; SR-BI DiI inh: 102.9; NTR1 ag: inactive; SR-BI uptake up: inactive; V-ATPase pHluor: inactive

Results for CCN(CC)C(=O)[C@H]1C[C@H](CC(=O)NCCN2CCOCC2)C(=O)N2CCc3c([nH]c4cc(-c5ccco5)ccc34)[C@]12C ?
CaV13 FRET inh: inactive; Vif imaging: inactive; SR-BI DiI inh: inactive; NTR1 ag: inactive; SR-BI uptake up: inactive; V-ATPase pHluor: inactive

What do the screens show for `CCCCOn1c(C)c(C(C)=O)c2c3no[n+]([O-])c3ccc21`?
CaV13 FRET inh: inactive; Vif imaging: inactive; SR-BI DiI inh: 78; NTR1 ag: inactive; SR-BI uptake up: inactive; V-ATPase pHluor: inactive

How did Cc1cc(C)cc(C(=O)OCC(=O)NC2CCCC2)c1 do in these assays?
CaV13 FRET inh: inactive; Vif imaging: inactive; SR-BI DiI inh: inactive; NTR1 ag: inactive; SR-BI uptake up: inactive; V-ATPase pHluor: inactive

Results for Cc1cc(C)cc(NC(=O)N2CCCN(Cc3c(F)cccc3Cl)CC2)c1 ?
CaV13 FRET inh: inactive; Vif imaging: inactive; SR-BI DiI inh: inactive; NTR1 ag: inactive; SR-BI uptake up: inactive; V-ATPase pHluor: inactive

Results for CCOC(=O)c1cc(-c2ccc(OC)cc2)nc2c1c(C)nn2CCC#N ?
CaV13 FRET inh: inactive; Vif imaging: inactive; SR-BI DiI inh: 73.9; NTR1 ag: inactive; SR-BI uptake up: inactive; V-ATPase pHluor: inactive

Results for COc1cc(C(=O)Nc2ccc(Cl)c(C(F)(F)F)c2)cc(OC)c1OC ?
CaV13 FRET inh: inactive; Vif imaging: inactive; SR-BI DiI inh: inactive; NTR1 ag: inactive; SR-BI uptake up: inactive; V-ATPase pHluor: inactive

What do the screens show for `COc1ccc(Cl)cc1NC(=O)C1CCCO1` (stereo not given)?
CaV13 FRET inh: inactive; SR-BI DiI inh: inactive; NTR1 ag: inactive; SR-BI uptake up: inactive; V-ATPase pHluor: inactive

What do the screens show for `COc1ccc(NC(=O)N2CCN(c3nc4ccccc4n3C(C)C)CC2)cc1`?
CaV13 FRET inh: inactive; Vif imaging: inactive; SR-BI DiI inh: 81; NTR1 ag: inactive; SR-BI uptake up: inactive; V-ATPase pHluor: inactive

Results for O=C1CCC/C=C/C[C@@H](CC(=O)N(CCO)Cc2ccccc2)C(=O)NC[C@@H](c2ccccc2)O1 ?
CaV13 FRET inh: inactive; Vif imaging: inactive; SR-BI DiI inh: inactive; NTR1 ag: inactive; SR-BI uptake up: inactive; V-ATPase pHluor: inactive

What do the screens show for `CCOc1ccccc1C=NNC(=O)C1CC1`?
CaV13 FRET inh: inactive; Vif imaging: inactive; SR-BI DiI inh: inactive; SR-BI uptake up: inactive; V-ATPase pHluor: inactive

How did O=C(N/N=C/c1c(-c2ccccc2)[nH]c2ccccc12)c1cccnc1 do in these assays?
CaV13 FRET inh: inactive; Vif imaging: inactive; SR-BI DiI inh: 75; NTR1 ag: inactive; SR-BI uptake up: inactive; V-ATPase pHluor: inactive

Results for O=C1C=C(c2cc(C(F)(F)F)cc(C(F)(F)F)c2)C[C@@H](c2ccc(Cl)cc2)C1 ?
CaV13 FRET inh: inactive; Vif imaging: inactive; SR-BI DiI inh: 74; NTR1 ag: inactive; SR-BI uptake up: inactive; V-ATPase pHluor: inactive

How did COc1ccc(C(=O)NC(=S)Nc2ccc(N3CCOCC3)c(Cl)c2)cc1[N+](=O)[O-] do in these assays?
CaV13 FRET inh: inactive; Vif imaging: inactive; SR-BI DiI inh: inactive; NTR1 ag: inactive; SR-BI uptake up: inactive; V-ATPase pHluor: inactive

What do the screens show for `CCOC(=O)c1cnc[nH]c1=O`?
CaV13 FRET inh: inactive; Vif imaging: inactive; SR-BI DiI inh: inactive; SR-BI uptake up: inactive; V-ATPase pHluor: inactive

Results for N#CC(C#N)=C1C=C2C=C(N3CCCCCC3)CCC2CC1 (stereo not given) ?
CaV13 FRET inh: inactive; Vif imaging: inactive; SR-BI DiI inh: inactive; SR-BI uptake up: inactive; V-ATPase pHluor: 234

Results for COc1ccc(-c2cc(-c3nc4ccccn4c3NCc3ccccc3)ccc2OC)cc1 ?
CaV13 FRET inh: inactive; Vif imaging: 77.0; SR-BI DiI inh: inconclusive; NTR1 ag: inactive; SR-BI uptake up: inactive; V-ATPase pHluor: inactive
